Test results published in ChEMBL document CHEMBL1255456, “Effect of NlpE overproduction on multidrug resistance in Escherichia coli” (2010).
Values after ≈ are worked out from the molar mass of the structure shown. Active and inactive are the calls of the source. The rule behind the calls is not given here.

Legend:
Escherichia coli [1] = test: Antibacterial activity against Escherichia coli NKE96 harboring deletion mutation in acrB protein; type: functional
Escherichia coli [2] = test: Antibacterial activity against Escherichia coli NKE154 harboring vector expressing acrB deletion mutant; type: functional
Escherichia coli [3] = test: Antibacterial activity against Escherichia coli NKE155 harboring deletion mutation in acrB protein and plasmid expressing nlpE gene; type: functional
Escherichia coli [4] = test: Antibacterial activity against Escherichia coli NKE127 harboring deletion mutation in acrB and cpxAR protein; type: functional
Escherichia coli [5] = test: Antibacterial activity against Escherichia coli NKE158 harboring deletion mutation in acrB protein and vector expressing cpxAR gene; type: functional
Escherichia coli [6] = test: Antibacterial activity against Escherichia coli NKE159 harboring deletion mutation in acrB, cpxAR protein and plasmid expressing nlpE gene; type: functional
Escherichia coli [7] = test: Antibacterial activity against Escherichia coli NKE128 harboring deletion mutation in acrB and tolC protein; type: functional
Escherichia coli [8] = test: Antibacterial activity against Escherichia coli NKE160 harboring deletion mutation in acrB protein and vector expressing tolC gene; type: functional
Escherichia coli [9] = test: Antibacterial activity against Escherichia coli NKE161 harboring deletion mutation in acrB protein, vector expressing tolC gene and plasmid expressing nlpE gene; type: functional
Escherichia coli [10] = test: Antibacterial activity against Escherichia coli NKE126 harboring deletion mutation in acrB and acrD protein; type: functional
Escherichia coli [11] = test: Antibacterial activity against Escherichia coli NKE156 harboring deletion mutation in acrB protein and vector expressing acrD gene; type: functional
Escherichia coli [12] = test: Antibacterial activity against Escherichia coli NKE157 harboring deletion mutation in acrB, acrD protein and plasmid expressing nlpE gene; type: functional
Escherichia coli [13] = test: Antibacterial activity against Escherichia coli NKE1365 harboring deletion mutation in acrB and mdtABC protein; type: functional
Escherichia coli [14] = test: Antibacterial activity against Escherichia coli NKE1366 harboring deletion mutation in acrB and vector expressing mdtABC gene; type: functional
Escherichia coli [15] = test: Antibacterial activity against Escherichia coli NKE1367 harboring deletion mutation in acrB, mdtABC protein and plasmid expressing nlpE gene; type: functional
Escherichia coli [16] = test: Antibacterial activity against Escherichia coli NKE1316 harboring deletion mutation in acrB, acrD and mdtABC protein; type: functional
Escherichia coli [17] = test: Antibacterial activity against Escherichia coli NKE1369 harboring deletion mutation in acrB, acrD, mdtABC protein and plasmid expressing nlpE gene; type: functional
Escherichia coli [18] = test: Antibacterial activity against Escherichia coli NKE1359 harboring deletion mutation in acrB protein and plasmid expressing BADnlpE gene in presence of increasing concentration of arabinose; type: functional, organism-based
Outline: (§1)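 ΔacrB host carrying empty pBAD33 or pBAD33 with nlpE under the arabinose-inducible PBAD promoter. MICs of oxacillin, cloxacillin, nafcillin, cefamandole, aztreonam, novobiocin, deoxycholate and kanamycin were measured with arabinose at several concentrations from 0 to 10,000 μM. Each MIC determination was repeated at least three times.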

Escherichia coli [19] = test: Antibacterial activity against Escherichia coli NKE1355 harboring deletion mutation in acrB protein and plasmid expressing BAD gene in presence of increasing concentration of arabinose; type: functional, organism-based; outline: as §1
Escherichia coli [20] = test: Antibacterial activity against Escherichia coli NKE1368 harboring deletion mutation in acrB, acrD and mdtABC genes and carrying empty pHSG398 vector

Compound | MIC (Escherichia coli [1]) [µg/mL] | MIC (Escherichia coli [2]) [µg/mL] | MIC (Escherichia coli [3]) [µg/mL] | MIC (Escherichia coli [4]) [µg/mL] | MIC (Escherichia coli [5]) [µg/mL] | MIC (Escherichia coli [6]) [µg/mL] | MIC (Escherichia coli [7]) [µg/mL] | MIC (Escherichia coli [8]) [µg/mL] | MIC (Escherichia coli [9]) [µg/mL] | MIC (Escherichia coli [10]) [µg/mL] | MIC (Escherichia coli [11]) [µg/mL] | MIC (Escherichia coli [12]) [µg/mL] | MIC (Escherichia coli [13]) [µg/mL] | MIC (Escherichia coli [14]) [µg/mL] | MIC (Escherichia coli [15]) [µg/mL] | MIC (Escherichia coli [16]) [µg/mL] | MIC (Escherichia coli [17]) [µg/mL] | Activity (Escherichia coli [18]) | Activity (Escherichia coli [19]) | MIC (Escherichia coli [20]) [µg/mL]
C[C@H]1[C@H](NC(=O)/C(=N\OC(C)(C)C(=O)O)c2csc(N)n2)C(=O)N1S(=O)(=O)O [AZTREONAM] | 0.063 (≈ 0.145 µM) | 0.063 (≈ 0.145 µM) | 0.25 (≈ 0.574 µM) | 0.063 (≈ 0.145 µM) | 0.063 (≈ 0.145 µM) | 0.063 (≈ 0.145 µM) | 0.063 (≈ 0.145 µM) | 0.063 (≈ 0.145 µM) | 0.063 (≈ 0.145 µM) | 0.063 (≈ 0.145 µM) | 0.063 (≈ 0.145 µM) | 0.063 (≈ 0.145 µM) | 0.063 (≈ 0.145 µM) | 0.063 (≈ 0.145 µM) | 0.25 (≈ 0.574 µM) | 0.063 (≈ 0.145 µM) | 0.063 (≈ 0.145 µM) | inactive | Active | 0.063 (≈ 0.145 µM)
CC1(C)S[C@@H]2[C@H](NC(=O)C(C(=O)O)c3ccccc3)C(=O)N2[C@H]1C(=O)O (some centres undefined) [CARBENICILLIN] | 1 (≈ 2.64 µM) | 1 (≈ 2.64 µM) | 8 (≈ 21.1 µM) | 1 (≈ 2.64 µM) | 1 (≈ 2.64 µM) | 1 (≈ 2.64 µM) | 1 (≈ 2.64 µM) | 1 (≈ 2.64 µM) | 1 (≈ 2.64 µM) | 1 (≈ 2.64 µM) | 1 (≈ 2.64 µM) | 2 (≈ 5.29 µM) | 1 (≈ 2.64 µM) | 1 (≈ 2.64 µM) | 4 (≈ 10.6 µM) | 1 (≈ 2.64 µM) | 1 (≈ 2.64 µM) |  |  | 1 (≈ 2.64 µM)
NC(=O)OC[C@@H]1[C@H](NC(=O)/C(=N\OCC(=O)O)c2csc(N)n2)C(=O)N1S(=O)(=O)O [CARUMONAM] | 0.031 (≈ 0.0665 µM) | 0.031 (≈ 0.0665 µM) | 0.25 (≈ 0.536 µM) | 0.031 (≈ 0.0665 µM) | 0.031 (≈ 0.0665 µM) | 0.031 (≈ 0.0665 µM) | 0.031 (≈ 0.0665 µM) | 0.031 (≈ 0.0665 µM) | 0.031 (≈ 0.0665 µM) | 0.031 (≈ 0.0665 µM) | 0.031 (≈ 0.0665 µM) | 0.063 (≈ 0.135 µM) | 0.031 (≈ 0.0665 µM) | 0.031 (≈ 0.0665 µM) | 0.13 (≈ 0.279 µM) | 0.031 (≈ 0.0665 µM) | 0.031 (≈ 0.0665 µM) |  |  | 0.031 (≈ 0.0665 µM)
Cn1nnnc1SCC1=C(C(=O)O)N2C(=O)[C@@H](NC(=O)[C@H](O)c3ccccc3)[C@H]2SC1 [CEFAMANDOLE] | 0.063 (≈ 0.136 µM) | 0.063 (≈ 0.136 µM) | 0.25 (≈ 0.541 µM) | 0.063 (≈ 0.136 µM) | 0.063 (≈ 0.136 µM) | 0.063 (≈ 0.136 µM) | 0.063 (≈ 0.136 µM) | 0.063 (≈ 0.136 µM) | 0.063 (≈ 0.136 µM) | 0.063 (≈ 0.136 µM) | 0.063 (≈ 0.136 µM) | 0.13 (≈ 0.281 µM) | 0.063 (≈ 0.136 µM) | 0.063 (≈ 0.136 µM) | 0.13 (≈ 0.281 µM) | 0.063 (≈ 0.136 µM) | 0.063 (≈ 0.136 µM) | inactive | Active | 0.063 (≈ 0.136 µM)
Cc1onc(-c2ccccc2Cl)c1C(=O)N[C@@H]1C(=O)N2[C@@H]1SC(C)(C)[C@@H]2C(=O)O [CLOXACILLIN] | 1 (≈ 2.29 µM) | 1 (≈ 2.29 µM) | 16 (≈ 36.7 µM) | 1 (≈ 2.29 µM) | 1 (≈ 2.29 µM) | 1 (≈ 2.29 µM) | 0.25 (≈ 0.574 µM) | 0.25 (≈ 0.574 µM) | 0.25 (≈ 0.574 µM) | 1 (≈ 2.29 µM) | 1 (≈ 2.29 µM) | 2 (≈ 4.59 µM) | 1 (≈ 2.29 µM) | 1 (≈ 2.29 µM) | 4 (≈ 9.18 µM) | 0.5 (≈ 1.15 µM) | 0.5 (≈ 1.15 µM) | inactive | Active | 0.5 (≈ 1.15 µM)
C[C@H](CCC(=O)O)[C@H]1CC[C@H]2[C@@H]3CC[C@@H]4C[C@H](O)CC[C@]4(C)[C@H]3C[C@H](O)[C@]12C [DEOXYCHOLIC ACID] | 5000 (≈ 12700 µM) | 5000 (≈ 12700 µM) | 40000 (≈ 102000 µM) | 2500 (≈ 6370 µM) | 2500 (≈ 6370 µM) | 2500 (≈ 6370 µM) | 156 (≈ 397 µM) | 156 (≈ 397 µM) | 156 (≈ 397 µM) | 5000 (≈ 12700 µM) | 5000 (≈ 12700 µM) | 10000 (≈ 25500 µM) | 5000 (≈ 12700 µM) | 5000 (≈ 12700 µM) | 10000 (≈ 25500 µM) | 2500 (≈ 6370 µM) | 2500 (≈ 6370 µM) | inactive | Active | 2500 (≈ 6370 µM)
NC[C@H]1O[C@H](O[C@H]2[C@H](O)[C@@H](O[C@H]3O[C@H](CO)[C@@H](O)[C@H](N)[C@H]3O)[C@H](N)C[C@@H]2N)[C@H](O)[C@@H](O)[C@@H]1O [KANAMYCIN] | 2 (≈ 4.13 µM) | 2 (≈ 4.13 µM) | 8 (≈ 16.5 µM) | 1 (≈ 2.06 µM) | 1 (≈ 2.06 µM) | 1 (≈ 2.06 µM) | 1 (≈ 2.06 µM) | 1 (≈ 2.06 µM) | 2 (≈ 4.13 µM) | 2 (≈ 4.13 µM) | 2 (≈ 4.13 µM) | 4 (≈ 8.26 µM) | 2 (≈ 4.13 µM) | 2 (≈ 4.13 µM) | 8 (≈ 16.5 µM) | 2 (≈ 4.13 µM) | 4 (≈ 8.26 µM) | inactive | Active | 2 (≈ 4.13 µM)
CCOc1ccc2ccccc2c1C(=O)N[C@@H]1C(=O)N2[C@@H]1SC(C)(C)[C@@H]2C(=O)O [NAFCILLIN] | 2 (≈ 4.83 µM) | 2 (≈ 4.83 µM) | 16 (≈ 38.6 µM) | 1 (≈ 2.41 µM) | 1 (≈ 2.41 µM) | 1 (≈ 2.41 µM) | 1 (≈ 2.41 µM) | 1 (≈ 2.41 µM) | 1 (≈ 2.41 µM) | 1 (≈ 2.41 µM) | 1 (≈ 2.41 µM) | 4 (≈ 9.65 µM) | 1 (≈ 2.41 µM) | 1 (≈ 2.41 µM) | 4 (≈ 9.65 µM) | 1 (≈ 2.41 µM) | 1 (≈ 2.41 µM) | inactive | Active | 1 (≈ 2.41 µM)
CO[C@@H]1[C@@H](OC(N)=O)[C@@H](O)[C@H](Oc2ccc3c(O)c(NC(=O)c4ccc(O)c(CC=C(C)C)c4)c(=O)oc3c2C)OC1(C)C [NOVOBIOCIN] | 4 (≈ 6.53 µM) | 4 (≈ 6.53 µM) | 16 (≈ 26.1 µM) | 4 (≈ 6.53 µM) | 4 (≈ 6.53 µM) | 4 (≈ 6.53 µM) | 2 (≈ 3.26 µM) | 2 (≈ 3.26 µM) | 2 (≈ 3.26 µM) | 4 (≈ 6.53 µM) | 4 (≈ 6.53 µM) | 8 (≈ 13.1 µM) | 4 (≈ 6.53 µM) | 4 (≈ 6.53 µM) | 8 (≈ 13.1 µM) | 2 (≈ 3.26 µM) | 2 (≈ 3.26 µM) | inactive | Active | 2 (≈ 3.26 µM)
Cc1onc(-c2ccccc2)c1C(=O)N[C@@H]1C(=O)N2[C@@H]1SC(C)(C)[C@@H]2C(=O)O [OXACILLIN] | 1 (≈ 2.49 µM) | 1 (≈ 2.49 µM) | 8 (≈ 19.9 µM) | 0.5 (≈ 1.25 µM) | 0.5 (≈ 1.25 µM) | 0.5 (≈ 1.25 µM) | 0.5 (≈ 1.25 µM) | 0.5 (≈ 1.25 µM) | 0.5 (≈ 1.25 µM) | 0.5 (≈ 1.25 µM) | 0.5 (≈ 1.25 µM) | 2 (≈ 4.98 µM) | 1 (≈ 2.49 µM) | 1 (≈ 2.49 µM) | 4 (≈ 9.96 µM) | 0.5 (≈ 1.25 µM) | 0.5 (≈ 1.25 µM) | inactive | Active | 0.5 (≈ 1.25 µM)
CC1(C)S[C@@H]2[C@H](NC(=O)C(c3ccccc3)S(=O)(=O)O)C(=O)N2[C@H]1C(=O)O (some centres undefined) [SULBENICILLIN] | 2 (≈ 4.83 µM) | 2 (≈ 4.83 µM) | 16 (≈ 38.6 µM) | 1 (≈ 2.41 µM) | 1 (≈ 2.41 µM) | 1 (≈ 2.41 µM) | 1 (≈ 2.41 µM) | 1 (≈ 2.41 µM) | 1 (≈ 2.41 µM) | 1 (≈ 2.41 µM) | 1 (≈ 2.41 µM) | 2 (≈ 4.83 µM) | 2 (≈ 4.83 µM) | 2 (≈ 4.83 µM) | 8 (≈ 19.3 µM) | 1 (≈ 2.41 µM) | 1 (≈ 2.41 µM) |  |  | 1 (≈ 2.41 µM)
